Test results reported in ChEMBL document CHEMBL1126834, “Chemistry, binding affinities, and behavioral properties of a new class of "antineophobic" mitochondrial DBI receptor complex (mDRC) ligands” (J Med Chem, 1993).

What was measured:
[1] = biological target: Serotonin 2 (5-HT2) receptor (Rattus norvegicus); test: Inhibitory activity by measuring its ability to displace [3H]ketanserin from serotonin receptor in rat brain
[2] = biological target: GABA-A receptor; anion channel; test: Inhibitory activity at GABA A receptor, measured by the ability to displace [3H]GABA from GABA A receptor in rat brain; type: tissue-based
[3] = Inhibitory activity at GABA B receptor, measured by the ability to displace [3H]baclofen from GABA B receptor in rat brain; type: tissue-based
[4] = biological target: Adrenergic receptor alpha; test: Inhibitory activity by measuring its ability to displace [3H]WB-4101 from alpha-adrenergic receptor in rat brain; type: tissue-based
Glutamate NMDA receptor = test: Inhibitory activity by measuring its ability to displace [3H]-MK-801 from glutamate(NMDA) receptor in rat brain; type: tissue-based
[5] = biological target: Sigma receptor (Rattus norvegicus); test: Tested for inhibitory activity by measuring its ability to displace [3H]3-PPP from sigma receptor in rat brain
Translocator protein = Translocator protein (Rattus norvegicus, UniProt P16257); test: Binding affinity against mitochondrial DBI complex (peripheral benzodiazepine receptor) using primary cultures of glial cells
Procedure, shortened: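 Glia from cerebella of 8-day-old Sprague–Dawley rat pups, trypsin-dissociated and grown 14 days (~95% astroglia). Cells lysed in 50 mM Hepes pH 7.4, 4 μg protein per tube. Incubated with [3H]4'-chlorodiazepam and competitor for 90 min at 4 °C, then filtered. Nonspecific binding defined with 10 μM 4'-chlorodiazepam. Triplicate competition curves; IC50 by nonlinear regression, converted to Ki (Bylund–Yamamura).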

Cannabinoid receptor 1 = Cannabinoid receptor 1 (Rattus norvegicus, UniProt P20272); test: Inhibitory activity, measured by displacement [3H]CP-55940 from cannabinoid receptor (CB1) in rat brain; type: tissue-based
[6] = Inhibitory activity by measuring its ability to displace [3H]spiperone from dopamine or serotonin 5-HT-1 receptors in rat brain; type: tissue-based
[7] = Tested for inhibitory activity by measuring its ability to displace [3H]AMPA from glutamate (non-NMDA) receptor in rat brain; type: tissue-based
Opioid receptor = Opioid receptor (Rattus norvegicus, UniProt P33533+P34975+P33535); test: Inhibition of [3H]naxolone binding to opiate receptors in rat brain; type: tissue-based
[8] = Inhibitory activity by measuring its ability to displace [3H]glycine from glycine receptor in rat brain; type: tissue-based
[9] = biological target: GABA-A receptor; anion channel; test: Inhibitory activity at GABA A receptor, measured by the ability to displace [3H]flumazenil from GABA A receptor in rat brain; type: tissue-based
Adrenergic receptor beta = Adrenergic receptor beta (Rattus norvegicus, UniProt P18090+P10608+P26255); test: Inhibitory activity by measuring its ability to displace [125I]pindolol from beta-adrenergic receptor in rat brain; type: tissue-based
[10] = biological target: Adrenergic receptor alpha; test: Inhibitory activity by measuring its ability to displace [3H]clonidine from alpha-adrenergic receptor in rat brain; type: tissue-based
[11] = biological target: GABA-A receptor; anion channel; test: Inhibitory activity at GABA A receptor, measured by the ability to displace [35S]TBPS from GABA A receptor in rat brain; type: tissue-based
[12] = biological target: T1, Gastrin/cholecystokinin type B receptor (Rattus norvegicus, UniProt P30553); test: Inhibitory activity by measuring its ability to displace [3H]L-365260 from cholecystokinin receptor in rat brain; type: tissue-based
T1 sequence (P30553 whole entry): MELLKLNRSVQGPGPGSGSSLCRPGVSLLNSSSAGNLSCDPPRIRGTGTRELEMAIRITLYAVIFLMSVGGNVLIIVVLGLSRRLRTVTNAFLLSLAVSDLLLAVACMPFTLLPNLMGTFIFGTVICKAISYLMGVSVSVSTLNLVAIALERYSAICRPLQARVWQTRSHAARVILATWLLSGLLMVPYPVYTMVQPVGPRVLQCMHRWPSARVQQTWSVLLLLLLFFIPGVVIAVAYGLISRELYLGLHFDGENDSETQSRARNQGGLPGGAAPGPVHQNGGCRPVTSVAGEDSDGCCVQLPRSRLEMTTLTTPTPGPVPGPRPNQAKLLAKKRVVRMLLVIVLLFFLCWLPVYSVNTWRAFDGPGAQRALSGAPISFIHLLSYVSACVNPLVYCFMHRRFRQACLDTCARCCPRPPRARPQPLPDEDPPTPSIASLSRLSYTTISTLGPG

[13] = biological target: GABA-A receptor; anion channel; test: Inhibitory activity at GABA A receptor, measured by the ability to displace [3H]zolpidem from GABA A receptor in rat brain; type: tissue-based
[14] = biological target: Adrenergic receptor alpha; test: Displacement of [3H]clonidine from alpha-adrenergic receptor in rat brain; type: tissue-based
Rattus norvegicus [15] = test: Tested for antineophobic activity using the elevated plus maze test administered at 59 umol/kg perorally in rats; type: functional
Rattus norvegicus [16] = test: Tested for antineophobic activity using the elevated plus maze test administered at 58 umol/kg perorally in rats; type: functional

Sequence of Cannabinoid receptor 1 (P20272 whole entry): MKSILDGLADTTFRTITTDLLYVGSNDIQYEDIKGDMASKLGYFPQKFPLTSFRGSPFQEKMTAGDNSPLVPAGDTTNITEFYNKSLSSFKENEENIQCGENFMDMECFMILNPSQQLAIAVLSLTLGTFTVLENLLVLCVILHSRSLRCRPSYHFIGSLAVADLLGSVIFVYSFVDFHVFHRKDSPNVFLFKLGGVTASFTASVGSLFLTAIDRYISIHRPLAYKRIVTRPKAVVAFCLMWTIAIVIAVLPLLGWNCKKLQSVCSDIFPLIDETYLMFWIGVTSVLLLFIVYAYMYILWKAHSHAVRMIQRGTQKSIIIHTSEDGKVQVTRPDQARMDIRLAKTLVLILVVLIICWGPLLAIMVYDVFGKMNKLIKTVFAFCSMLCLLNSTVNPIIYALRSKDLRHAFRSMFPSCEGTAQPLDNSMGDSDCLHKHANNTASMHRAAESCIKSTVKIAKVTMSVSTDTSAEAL
Sequence of Translocator protein (P16257 whole entry, looked up): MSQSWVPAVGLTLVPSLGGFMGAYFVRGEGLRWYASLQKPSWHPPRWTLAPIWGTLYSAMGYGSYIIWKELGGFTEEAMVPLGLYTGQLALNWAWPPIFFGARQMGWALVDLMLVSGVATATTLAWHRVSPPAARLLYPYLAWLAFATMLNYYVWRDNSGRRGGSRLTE

| Compound | IC50 [1] [µM] | IC50 [2] [µM] | IC50 [3] [µM] | IC50 [4] [µM] | IC50 (Glutamate NMDA receptor) [µM] | IC50 [5] [µM] | Ki (Translocator protein) [µM] | IC50 (Cannabinoid receptor 1) [µM] | IC50 [6] [µM] | IC50 [7] [µM] | IC50 (Opioid receptor) [µM] | IC50 [8] [µM] | IC50 [9] [µM] | IC50 (Adrenergic receptor beta) [µM] | IC50 [10] [µM] | IC50 [11] [µM] | IC50 [12] [µM] | IC50 [13] [µM] | IC50 [14] [µM] | further results |
| --- | --- | --- | --- | --- | --- | --- | --- | --- | --- | --- | --- | --- | --- | --- | --- | --- | --- | --- | --- | --- |
| CCCN(CCC)C(=O)CCc1c(-c2ccc(Cl)cc2)[nH]c2ccc(Cl)cc12 | > 1 | > 1 | > 1 | > 1 | > 1 | > 1 | 0.071 | > 1 | > 1 | > 1 | > 1 | > 1 | > 1 | > 1 | > 1 | > 1 | > 1 | > 1 |  |  |
| CCCCCN(CCCCC)C(=O)Cc1c(-c2ccc(F)cc2)[nH]c2ccccc12 | > 1 | > 1 | > 1 | > 1 | > 1 | > 1 | 0.015 | > 1 | > 1 | > 1 | > 1 | > 1 | > 1 | > 1 | > 1 | > 1 | > 1 | > 1 |  |  |
| CCCCCCCCCCNC(=O)Cc1c(-c2ccccc2)[nH]c2ccccc12 | > 1 | > 1 | > 1 | > 1 | > 1 | > 1 | > 1 | > 1 | > 1 | > 1 | > 1 | > 1 | > 1 | > 1 | > 1 | > 1 | > 1 | > 1 |  |  |
| CCCCCCCCCCCCCCCCCCNC(=O)Cc1c(-c2ccccc2)[nH]c2ccccc12 | > 1 | > 1 | > 1 | > 1 | > 1 | > 1 |  | > 1 | > 1 | > 1 | > 1 | > 1 | > 1 | > 1 |  | > 1 | > 1 | > 1 | > 1 |  |
| CCCCCCNC(=O)Cc1c(-c2ccccc2)[nH]c2ccccc12 | > 1 | > 1 | > 1 | > 1 | > 1 | > 1 | 0.096 | > 1 | > 1 | > 1 | > 1 | > 1 | > 1 | > 1 | > 1 | > 1 | > 1 | > 1 |  |  |
| CCCN(CCC)C(=O)Cc1c(-c2ccc(Cl)cc2)[nH]c2ccc(Cl)cc12 | > 1 | > 1 | > 1 | > 1 | > 1 | > 1 | 0.0039 | > 1 | > 1 | > 1 | > 1 | > 1 | > 1 | > 1 | > 1 | > 1 | > 1 | > 1 |  |  |
| CCCN(CCC)C(=O)Cc1c2n(c3ccccc13)Cc1ccccc1-2 | > 1 | > 1 | > 1 | > 1 | > 1 | > 1 | 0.02 | > 1 | > 1 | > 1 | > 1 | > 1 | > 1 | > 1 |  | > 1 | > 1 | > 1 | > 1 |  |
| CCCCCCN(CCCCCC)C(=O)Cc1c(-c2ccccc2)[nH]c2ccccc12 | > 1 | > 1 | > 1 | > 1 | > 1 | > 1 | 0.0097 | > 1 | > 1 | > 1 | > 1 | > 1 | > 1 | > 1 | > 1 | > 1 | > 1 | > 1 |  | No. of entries (Rattus norvegicus [15]): 1.6; Time (Rattus norvegicus [15]): 6.2% |
| CCCN(CCC)C(=O)Cc1c(-c2ccc(I)cc2)[nH]c2ccccc12 | > 1 | > 1 | > 1 | > 1 | > 1 | > 1 | 0.216 | > 1 | > 1 | > 1 | > 1 | > 1 | > 1 | > 1 | > 1 | > 1 | > 1 | > 1 |  |  |
| CCCCCCCCN(CCCCCCCC)C(=O)Cc1c(-c2ccccc2)[nH]c2ccccc12 |  | > 1 | > 1 | > 1 | > 1 |  | > 1 | > 1 | > 1 | > 1 |  | > 1 | > 1 | > 1 |  | > 1 | > 1 | > 1 | > 1 |  |
| CCCCCCN(CCCCCC)CCc1c(-c2ccc(F)cc2)[nH]c2ccccc12 |  | > 1 | > 1 | > 1 | > 1 |  | 0.2 | > 1 | > 1 | > 1 |  | > 1 | > 1 | > 1 |  | > 1 | > 1 | > 1 | > 1 | No. of entries (Rattus norvegicus [15]): 2; Time (Rattus norvegicus [15]): 4.1% |
| CCCN(CCC)C(=O)Cc1cn(Cc2ccc(Br)cc2)c2ccccc12 |  | > 1 | > 1 | > 1 | > 1 |  | 0.2 | > 1 | > 1 | > 1 |  | > 1 | > 1 | > 1 | > 1 | > 1 | > 1 | > 1 |  | No. of entries (Rattus norvegicus [16]): 0.6; Time (Rattus norvegicus [16]): 1% |
| CCCCCCN(CCCCCC)C(=O)Cc1c2n(c3ccccc13)Cc1ccccc1-2 |  | > 1 | > 1 | > 1 | > 1 |  | 0.0077 | > 1 | > 1 | > 1 |  | > 1 | > 1 | > 1 |  | > 1 | > 1 | > 1 | > 1 | No. of entries (Rattus norvegicus [16]): 2; Time (Rattus norvegicus [16]): 6.4% |
